ChEMBL document CHEMBL1123214, “(o- and p-Nitrobenzyloxycarbonyl)-5-fluorouracil derivatives as potential conjugated bioreductive alkylating agents” (1986)

Key:
Assay type in all cases: functional
[1] = tested on: Mus musculus; test: Compound was tested for the effect on the survival time of the mice bearing P388 leukemia at dose 20 mg/kg
Summary of the method: (§1)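 Ascites cells were taken from donor CDF₁ mice with 7-day growths, spun, diluted 10-fold in isotonic saline and set to 10⁷ cells/mL. About 10⁶ cells were given ip per mouse. Drug was homogenized in 20% aqueous Tween 80, made up in saline, and given ip once daily for 6 days from 24 h after implant. Vehicle controls were included. Read-out was survival time, as T/C × 100, with % weight change as toxicity.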

[2] = tested on: Mus musculus; test: Compound was tested for the effect on the survival time of the mice bearing Sarcoma 180 ascites at dose of 20 mg/kg; summary of the method: as §1
[3] = tested on: Mus musculus; test: Compound was tested for the effect on the survival time of the mice bearing P388 leukemia at dose 20 mg/kg; ratio of survival time of treated and control; summary of the method: as §1
[4] = tested on: Mus musculus; test: Compound was tested for the effect on the survival time of the mice bearing Sarcoma 180 ascites at dose of 20 mg/kg; ratio of survival time of treated and control; summary of the method: as §1
[5] = tested on: Mus musculus; test: Compound was tested for the effect on the survival time of the mice bearing P388 leukemia at dose 60 mg/kg; summary of the method: as §1
[6] = tested on: Mus musculus; test: Compound was tested for the effect on the survival time of the mice bearing P388 leukemia at dose 60 mg/kg; ratio of survival time of treated and control; summary of the method: as §1
[7] = tested on: Mus musculus; test: Compound was tested for the effect on the survival time of the mice bearing P388 leukemia at dose 40 mg/kg; ratio of survival time of treated and control; summary of the method: as §1
[8] = tested on: Mus musculus; test: Compound was tested for the effect on the survival time of the mice bearing P388 leukemia at dose 80 mg/kg; summary of the method: as §1
[9] = tested on: Mus musculus; test: Compound was tested for the effect on the survival time of the mice bearing P388 leukemia at dose 40 mg/kg; summary of the method: as §1
[10] = tested on: Mus musculus; test: Compound was tested for the effect on the survival time of the mice bearing P388 leukemia at dose 80 mg/kg; ratio of survival time of treated and control; summary of the method: as §1
[11] = tested on: Mus musculus; test: Compound was tested for the effect on the survival time of the mice bearing P388 leukemia at dose 25 mg/kg; summary of the method: as §1
[12] = tested on: Mus musculus; test: Compound was tested for the effect on the survival time of the mice bearing P388 leukemia at dose 50 mg/kg; ratio of survival time of treated and control; summary of the method: as §1
[13] = tested on: Mus musculus; test: Compound was tested for the effect on the survival time of the mice bearing P388 leukemia at dose 25 mg/kg; ratio of survival time of treated and control; summary of the method: as §1
[14] = tested on: Mus musculus; test: Compound was tested for the effect on the survival time of the mice bearing P388 leukemia at dose 100 mg/kg; summary of the method: as §1
[15] = tested on: Mus musculus; test: Compound was tested for the effect on the survival time of the mice bearing P388 leukemia at dose 100 mg/kg; ratio of survival time of treated and control; summary of the method: as §1
[16] = tested on: Mus musculus; test: Compound was tested for the effect on the survival time of the mice bearing P388 leukemia at dose 50 mg/kg; summary of the method: as §1
[17] = tested on: Mus musculus; test: Compound was tested for the effect on the survival time of the mice bearing P388 leukemia at dose 200 mg/kg; ratio of survival time of treated and control; summary of the method: as §1
[18] = tested on: Mus musculus; test: Compound was tested for the effect on the survival time of the mice bearing Sarcoma 180 ascites at dose of 40 mg/kg; ratio of survival time of treated and control; summary of the method: as §1
[19] = tested on: Mus musculus; test: Compound was tested for the effect on the survival time of the mice bearing Sarcoma 180 ascites at dose of 40 mg/kg; summary of the method: as §1
[20] = tested on: Mus musculus; test: Compound was tested for the effect on the survival time of the mice bearing P388 leukemia at dose 200 mg/kg; summary of the method: as §1
[21] = tested on: Mus musculus; test: Compound was tested for the effect on the survival time of the mice bearing Sarcoma 180 ascites at dose of 10 mg/kg; ratio of survival time of treated and control; summary of the method: as §1
[22] = tested on: Mus musculus; test: Compound was tested for the effect on the survival time of the mice bearing Sarcoma 180 ascites at dose of 10 mg/kg; summary of the method: as §1

Structure (SMILES)	Change in weight [5] [%]	T/C [6]	Change in weight [11] [%]	T/C [12]	T/C [13]	Change in weight [14] [%]	T/C [15]	Change in weight [16] [%]	further results
O=c1[nH]cc(F)c(=O)[nH]1 [FLUOROURACIL]	–	–	–	–	–	–	–	–	Change in weight [1]: -12.5%; Change in weight [2]: -3.4%; T/C [3]: 185; T/C [4]: 277
O=c1[nH]c(=O)n(C2CCCO2)cc1F (stereo not drawn) [TEGAFUR]	12.2	100	–	–	–	–	–	–	–
O=C(Cc1ccc([N+](=O)[O-])cc1)On1cc(F)c(=O)n(OC(=O)Cc2ccc([N+](=O)[O-])cc2)c1=O	-5.5	149	–	–	–	–	–	–	T/C [7]: 136; Change in weight [8]: -7.4%; Change in weight [9]: -2.7%; T/C [10]: 158
O=c1c(F)cn(C2CCCO2)c(=O)n1Cc1ccccc1[N+](=O)[O-] (stereo not drawn)	–	–	10.3	96	90	13.7	96	7.8	–
O=C(Cc1ccc([N+](=O)[O-])cc1)On1c(=O)[nH]cc(F)c1=O	-2.9	196	–	–	–	-11.6	158	–	T/C [17]: 64; T/C [7]: 190; T/C [18]: 332; Change in weight [19]: -7.6%; Change in weight [1]: 5.6%; Change in weight [2]: 2.7%; T/C [3]: 165; Change in weight [8]: -5.8%; Change in weight [9]: 0%; Change in weight [20]: -10.7%; T/C [4]: 124; T/C [21]: 159; Change in weight [22]: 9.6%; T/C [10]: 212
O=c1c(F)cn(Cc2ccccc2[N+](=O)[O-])c(=O)n1Cc1ccccc1[N+](=O)[O-]	–	–	17.8	88	90	22.4	86	15	–
O=c1[nH]c(=O)n(Cc2ccccc2[N+](=O)[O-])cc1F	–	–	13.3	92	90	20.8	88	10	–
